Experimental data taken from publication PMC11112715 (ACS Omega, 2024).
Read-outs that look alike come from different tables or passages of the source.

Key:
[1] = tested on: SCC-9 cells (human tongue oral squamous cell carcinoma); assay: MTT cell viability assay in SCC-9 cells; type: cell-based; conditions: for IC50: read-out: IC50 SSC9 oral squamous cell carcinoma; for Selectivity index (S.I.): IC50 in NIH3T3 / IC50 in SCC-9
Summary of the method: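 SCC-9 tongue OSCC cells from ATCC, grown in 1:1 DMEM/F12 with 10% FBS and 400 ng/mL hydrocortisone, 37 °C, 5% CO2. Plated at 5 × 10³ cells/well in triplicate, 48 h with graded test compound doses against matched DMSO (100% viability). MTT for 4 h, formazan in methanol/DMSO 1:1, absorbance 560 nm minus 670 nm. S.I. = IC50 NIH3T3 / IC50 SCC-9.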

[2] = tested on: NIH3T3 mouse fibroblast cells; assay: MTT cell viability assay in NIH3T3 normal fibroblasts; type: cell-based; conditions: read-out: IC50 NIH3T3 normal mouse fibroblasts
Summary of the method: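 NIH3T3 fibroblasts from ATCC, kept in DMEM with 10% FBS at 37 °C, 5% CO2. Seeded at 5 × 10³ cells/well in triplicate and exposed to a range of test compound concentrations for 48 h; DMSO diluted in medium at matching levels set 100% viability. MTT in medium for 4 h, formazan dissolved in 1:1 methanol/DMSO, A560 read minus 670 nm background.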

[3] = tested on: SCC-9 cells; assay: Cell cycle progression and cell death, propidium iodide flow cytometry; type: cell-based, human; conditions: 48 h, compared to negative control

For `O=C1C=C(OCC#C[Se]c2ccc3ccccc3c2)C(=O)c2ccccc21` [Compound 9g, 2-((3-(Naphthalen-2-ylselanyl)prop-2-yn-1-yl)oxy)naphthalene-1,4-Dione], the IC50 ([1]; Homo sapiens, SCC-9, 48 h) was 68.2 µM.

For `O=C1C=C(OCC#C[Se]c2ccc(F)cc2)C(=O)c2ccccc21` [Compound 9d, 2-((3-((4-Fluorophenyl)selanyl)prop-2-yn-1-yl)oxy)naphthalene-1,4-dione], the IC50 ([2]; Mus musculus, NIH3T3, 48 h) was 24.2 µM, the IC50 ([1]; Homo sapiens, SCC-9, 48 h) was 23.5 µM and the “Selectivity index (S.I.)” value [1] was 1.03.

In the case of `O=C1C=C(OCC#C[Te]c2ccccc2)C(=O)c2ccccc21` [Compound 10a, 2-((3-(Phenyltellanyl)prop-2-yn-1-yl)oxy)naphthalene-1,4-dione], the “Effect on DNA fragmentation” value [3] is reported as “increased DNA fragmentation”, the “Effect on cells in G2/M phases” value [3] is reported as “no apparent alteration in the percentage of cells in the G2/M phases” and the “Effect on proportion of cells in G0/G1 phase” value (from here on “Effect on proportion of cells”) [3] is reported as “significantly decreased the proportion of cells in the G0/G1 phase”. The IC50 ([2]; Mus musculus, NIH3T3, 48 h) was 5.83 µM, the IC50 ([1]; Homo sapiens, SCC-9, 48 h) was 1.65 µM and the “Selectivity index (S.I.)” value [1] was 3.53.

In the case of `O=C1C=C(OCC#C[Se]c2ccccc2)C(=O)c2ccccc21` [Compound 9a, 2-((3-(Phenylselanyl)prop-2-yn-1-yl)oxy)naphthalene-1,4-dione], the IC50 ([2]; Mus musculus, NIH3T3, 48 h) is reported as 83.6 µM, the IC50 ([1]; Homo sapiens, SCC-9, 48 h) is reported as 31.9 µM and the “Selectivity index (S.I.)” value [1] is reported as 2.62.

In the case of `N.N.O=C([O-])C1(C(=O)[O-])CCC1.[Pt+2]` [carboplatin, reference compound], the IC50 ([2]; MTT, 48 h treatment) is reported as 156 µM, the “Selectivity index (S.I.)” value [1] is reported as 0.27 and the IC50 ([1]; MTT, 48 h treatment) is reported as 572 µM.

With `O=C1C=C(OCC#C[Te]c2ccc(Cl)cc2)C(=O)c2ccccc21` [Compound 10c, 2-((3-((4-Chlorophenyl)tellanyl)prop-2-yn-1-yl)oxy)naphthalene-1,4-dione] the “Effect on DNA fragmentation” value [3] was “increased DNA fragmentation”, the “Effect on cells in G2/M phases” value [3] was “marked reduction of cells in the G2/M phases” and the IC50 ([2]; Mus musculus, NIH3T3, 48 h) was 4.9 µM. The IC50 ([1]; Homo sapiens, SCC-9, 48 h) was 2.89 µM and the “Selectivity index (S.I.)” value [1] was 1.70.

With `O=C1C=C(OCC#C[Se]c2ccc(C(F)(F)F)cc2)C(=O)c2ccccc21` [Compound 9f, 2-((3-((4-(Trifluoromethyl)phenyl)selanyl)prop-2-yn-1-yl)oxy)naphthalene-1,4-dione] the “Effect on DNA fragmentation” value [3] was “increased DNA fragmentation”, the “Effect on cells in G2/M phases” value [3] was “marked reduction of cells in the G2/M phases” and the “Effect on proportion of cells” value [3] was “increased numbers of cells in the G0/G1 phase”. For the same compound, the IC50 ([2]; Mus musculus, NIH3T3, 48 h) was 56.5 µM, the IC50 ([1]; Homo sapiens, SCC-9, 48 h) was 31.7 µM and the “Selectivity index (S.I.)” value [1] was 1.78.

With `COc1cccc2c1C(=O)c1c(O)c3c(c(O)c1C2=O)C[C@@](O)(C(=O)CO)C[C@@H]3O[C@H]1C[C@H](N)[C@H](O)[C@H](C)O1` [doxorubicin, reference compound] the IC50 ([2]; Mus musculus, NIH3T3, 48 h) was 1.66 µM, the IC50 ([1]; Homo sapiens, SCC-9, 48 h) was 2.71 µM and the “Selectivity index (S.I.)” value [1] was 0.61.

`O=C1C=C(OCC#C[Se]c2ccc(Cl)cc2)C(=O)c2ccccc21` [Compound 9e, 2-((3-((4-Chlorophenyl)selanyl)prop-2-yn-1-yl)oxy)naphthalene-1,4-dione] was tested, and the IC50 ([1]; Homo sapiens, SCC-9, 48 h) was 65.4 µM.

`Cc1ccc([Te]C#CCOC2=CC(=O)c3ccccc3C2=O)cc1` [Compound 10b, 2-((3-(p-Tolyltellanyl)prop-2-yn-1-yl)oxy)naphthalene-1,4-dione] was tested, and the “Effect on DNA fragmentation” value [3] was “increased DNA fragmentation”, the “Effect on cells in G2/M phases” value [3] was “no apparent alteration in the percentage of cells in the G2/M phases” and the “Effect on proportion of cells” value [3] was “significantly decreased the proportion of cells in the G0/G1 phase”. For the same compound, the IC50 ([2]; Mus musculus, NIH3T3, 48 h) was 2.27 µM, the IC50 ([1]; Homo sapiens, SCC-9, 48 h) was 4 µM and the “Selectivity index (S.I.)” value [1] was 0.57.

For `COc1ccc([Se]C#CCOC2=CC(=O)c3ccccc3C2=O)cc1` [Compound 9c, 2-((3-((4-Methoxyphenyl)selanyl)prop-2-yn-1-yl)oxy)naphthalene-1,4-dione], the “Effect on proportion of cells” value [3] was “increased numbers of cells in the G0/G1 phase”, the IC50 ([2]; Mus musculus, NIH3T3, 48 h) was 27.2 µM and the IC50 ([1]; Homo sapiens, SCC-9, 48 h) was 24.8 µM. The “Selectivity index (S.I.)” value [1] was 1.10.

In the case of `C#CCOC1=C(Sc2ccccc2)C(=O)c2ccccc2C1=O` [Compound 11, 2-(Phenylthio)-3-(prop-2-yn-1-yloxy)naphthalene-1,4-dione], the IC50 ([1]; Homo sapiens, SCC-9, 48 h) is reported as 62.3 µM.

Compound `CCCC[Se]C#CCOC1=CC(=O)c2ccccc2C1=O` [Compound 9i, 2-((3-(Butylselanyl)prop-2-yn-1-yl)oxy)naphthalene-1,4-dione] has an IC50 ([1]; Homo sapiens, SCC-9, 48 h) of 37.4 µM.

With `Cc1ccc([Se]C#CCOC2=CC(=O)c3ccccc3C2=O)cc1` [Compound 9b, 2-((3-(p-Tolylselanyl)prop-2-yn-1-yl)oxy)naphthalene-1,4-dione] the IC50 ([2]; Mus musculus, NIH3T3, 48 h) was 8.93 µM, the IC50 ([1]; Homo sapiens, SCC-9, 48 h) was 17.1 µM and the “Selectivity index (S.I.)” value [1] was 0.52.

`Cc1cc(C)c([Se]C#CCOC2=CC(=O)c3ccccc3C2=O)c(C)c1` [Compound 9h, 2-((3-(Mesitylselanyl)prop-2-yn-1-yl)oxy)naphthalene-1,4-dione] showed an IC50 ([1]; Homo sapiens, SCC-9, 48 h) of 49 µM.
